In brackets after ≈: the same amount, converted by molar mass.
Tests used:
Type in all cases: functional
[1] = In vitro antifungal activity against 6 filamentous fungi
Outline: (§1)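 Agar dilution on Kimmig's agar with 0.5% glycerol, using ATCC strains or clinical isolates. Drug stocks were 800 μg/mL in 50% ethanol, tested as 2-fold dilutions from 80 to 0.03 μg/mL. Inocula were 10⁵ cfu/mL. […] Geometric means took >80 as 160 and ≤0.03 as 0.03.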

[2] = In vitro for antifungal activity against 10 yeasts; outline: as §1
Candida albicans [3] = test: In vivo antifungal activity against murine candidosis model after peroral administration with 1 mg/kg at various time intervals. (percent protection for 100% mortality with fluconazole-treated group.); conditions: route oral
Outline: (§2)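 Groups of 10 male mice were infected iv with 0.2 mL of C. albicans at 2 to 8×10^7 cfu/mL. Drug was given orally as a suspension in 1% Tween + 0.2% carboxymethylcellulose at 1, 4 and 24 h post-infection; controls got vehicle only. Survival was scored on days 3, 5, 7 and 9. Read-out was % survival on the day all untreated controls died, or on the day all mice given fluconazole at the same dose died.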

Candida albicans [4] = test: In vivo antifungal activity against murine candidosis model after peroral administration with 1 mg/kg at various time intervals. (percent protection for 100% mortality with untreated group); conditions: route oral; outline: as §2
Candida albicans [5] = test: In vivo antifungal activity against murine candidosis model after peroral administration with 0.5 mg/kg at various time intervals. (percent protection for 100% mortality with untreated group); conditions: route oral; outline: as §2
Candida albicans [6] = test: In vivo antifungal activity against murine candidosis model after peroral administration with 0.5 mg/kg at various time intervals. (percent protection for 100% mortality with fluconazole-treated group.); conditions: route oral; outline: as §2

Row | SMILES | MIC ([1]; read-out: MIC) [µg/mL] | MIC ([2]; read-out: MIC) [µg/mL] | Protection (Candida albicans [3]) [%] | Protection (Candida albicans [4]) [%] | Protection (Candida albicans [5]) [%] | Protection (Candida albicans [6]) [%] | MIC [1] [µg/mL] | MIC [2] [µg/mL]
1 | C[C@@H](n1cnc2cc(N)c(F)cc2c1=O)[C@](O)(Cn1cncn1)c1ccc(F)cc1F | 50 (≈ 116 µM) | 8.7 (≈ 20.2 µM) |  |  |  |  |  | 
2 | C[C@@H](n1cnc2cccc(F)c2c1=O)[C@](O)(Cn1cncn1)c1ccc(F)cc1F | 57 (≈ 137 µM) | 4.3 (≈ 10.4 µM) | 0 | 0 |  |  |  | 
3 | C[C@@H](n1cnc2cc(-n3ncnn3)ccc2c1=O)[C@](O)(Cn1cncn1)c1ccc(F)cc1F | 57 (≈ 122 µM) | 1.5 (≈ 3.22 µM) |  |  |  |  |  | 
4 | C[C@@H](n1cnc2cc(OCC(F)F)ccc2c1=O)[C@](O)(Cn1cncn1)c1ccc(F)cc1F | 25 (≈ 52.4 µM) | 1.4 (≈ 2.93 µM) |  |  | 100 | 0 |  | 
5 | C[C@@H](n1cnc2cc(OCC(F)(F)C(F)F)ccc2c1=O)[C@](O)(Cn1cncn1)c1ccc(F)cc1F | 18 (≈ 34.1 µM) | 0.4 (≈ 0.758 µM) |  |  | 100 | 100 |  | 
6 | C[C@@H](n1cnc2ccccc2c1=O)[C@](O)(Cn1cncn1)c1ccc(F)cc1F | 8.9 (≈ 22.4 µM) | 1.2 (≈ 3.02 µM) | 0 | 10 |  |  |  | 
7 | CSc1ccc2c(=O)n([C@H](C)[C@](O)(Cn3cncn3)c3ccc(F)cc3F)cnc2c1 | 3.8 (≈ 8.57 µM) | 0.5 (≈ 1.13 µM) |  |  | 100 | 40 |  | 
8 | C[C@@H](n1cnc2cc(N3CCN(c4ccc(Cl)cc4)CC3)ccc2c1=O)[C@](O)(Cn1cncn1)c1ccc(F)cc1F | 2.8 (≈ 4.73 µM) | 0.2 (≈ 0.338 µM) |  |  | 60 | 0 |  | 
9 | C[C@@H](n1cnc2cc(OCCF)ccc2c1=O)[C@](O)(Cn1cncn1)c1ccc(F)cc1F | 28 (≈ 60.9 µM) | 1.4 (≈ 3.05 µM) |  |  | 0 | 0 |  | 
10 | Cc1cc(Br)c2ncn([C@H](C)[C@](O)(Cn3cncn3)c3ccc(F)cc3F)c(=O)c2c1 | > 80 | 2.1 (≈ 4.28 µM) | 0 | 0 |  |  |  | 
11 | Cc1cccc2c(=O)n([C@H](C)[C@](O)(Cn3cncn3)c3ccc(F)cc3F)cnc12 | 80 (≈ 194 µM) | 2.3 (≈ 5.59 µM) | 0 | 10 |  |  |  | 
12 | Cc1cc(C)c2ncn([C@H](C)[C@](O)(Cn3cncn3)c3ccc(F)cc3F)c(=O)c2c1 | > 80 | 3.8 (≈ 8.93 µM) | 0 | 0 |  |  |  | 
13 | CC[C@H]([C@H](C)O)n1ncn(-c2ccc(N3CCN(c4ccc5c(=O)n([C@H](C)[C@](O)(Cn6cncn6)c6ccc(F)cc6F)cnc5c4)CC3)cc2)c1=O | > 80 | 32 (≈ 44 µM) |  |  |  |  |  | 
14 | C[C@@H](n1cnc2c(Cl)cc(Cl)cc2c1=O)[C@](O)(Cn1cncn1)c1ccc(F)cc1F | > 80 | 1.7 (≈ 3.65 µM) | 0 | 100 |  |  |  | 
15 | C[C@@H](n1cnc2c(Br)cc(Br)cc2c1=O)[C@](O)(Cn1cncn1)c1ccc(F)cc1F | > 80 | 2.6 (≈ 4.68 µM) | 0 | 10 |  |  |  | 
16 | Cc1ccc2ncn([C@H](C)[C@](O)(Cn3cncn3)c3ccc(F)cc3F)c(=O)c2c1 | 45 (≈ 109 µM) | 1.4 (≈ 3.4 µM) | 0 | 40 |  |  |  | 
17 | C[C@@H](n1cnc2cc(S(=O)(=O)c3ccccc3)ccc2c1=O)[C@](O)(Cn1cncn1)c1ccc(F)cc1F | 8.7 (≈ 16.2 µM) | 1.2 (≈ 2.23 µM) |  |  | 0 | 0 |  | 
18 | C[C@@H](n1cnc2ccc(Cl)cc2c1=O)[C@](O)(Cn1cncn1)c1ccc(F)cc1F | 50 (≈ 116 µM) | 1 (≈ 2.32 µM) | 0 | 40 |  |  |  | 
19 | C[C@@H](n1cnc2cc3ccccc3cc2c1=O)[C@](O)(Cn1cncn1)c1ccc(F)cc1F | 45 (≈ 101 µM) | 0.4 (≈ 0.894 µM) | 0 | 30 |  |  |  | 
20 | C[C@@H](n1cnc2cc(N3CCN(c4ccc([N+](=O)[O-])cc4)CC3)ccc2c1=O)[C@](O)(Cn1cncn1)c1ccc(F)cc1F | > 80 | 7.9 (≈ 13.1 µM) |  |  |  |  |  | 
21 | C[C@@H](n1cnc2cc(N3CCOC3=O)ccc2c1=O)[C@](O)(Cn1cncn1)c1ccc(F)cc1F | 80 (≈ 166 µM) | 8.7 (≈ 18 µM) |  |  |  |  |  | 
22 | C[C@@H](n1cnc2cc(S(C)(=O)=O)ccc2c1=O)[C@](O)(Cn1cncn1)c1ccc(F)cc1F | > 80 | 11 (≈ 23.1 µM) |  |  | 100 | 80 |  | 
23 | C[C@@H](n1cnc2cc(NC(=O)C(F)(F)F)c(F)cc2c1=O)[C@](O)(Cn1cncn1)c1ccc(F)cc1F | 80 (≈ 152 µM) | 8.1 (≈ 15.4 µM) |  |  |  |  |  | 
24 | C[C@@H](n1cnc2cc(Cl)ccc2c1=O)[C@](O)(Cn1cncn1)c1ccc(F)cc1F (stereo in doubt; 75) [ALBACONAZOLE] |  |  |  |  |  |  | 33 (≈ 76.4 µM) | 1 (≈ 2.32 µM)
